Laboratory results: PMC6766976 (Journal of Clinical Pharmacology, 2019)
Read-outs that look alike come from different tables or passages of the source.

Columns and labels:
JAK 2 = conditions: cited from earlier work
[1] = Safety and tolerability assessments in the hepatic impairment study; format: in vivo, human; conditions: Single 15-mg dose
In short: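 Open-label, single-dose study in subjects with mild or moderate hepatic impairment (Child-Pugh) and normal-function controls. Subjects were confined from the day before dosing and given the oral extended-release test compound after a 10-hour fast, then fasted 4 h post-dose. Adverse events, hematology, blood chemistry, vital signs, ECGs and physical exams were monitored. Treatment-emergent events were tabulated per hepatic group by MedDRA class and term.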

[2] = cited from earlier work
JAK 3 = conditions: cited from earlier work
[3] = format: in vivo, human
cytochrome P450 (CYP) 3A = conditions: cited from earlier work
JAK 1 = conditions: cited from earlier work
Tyk2 = conditions: cited from earlier work
plasma proteins = conditions: ref data on file at AbbVie; cited from earlier work
[4] = cited from earlier work; remark: listed apart in the source
[5] = Over the range of IR and ER doses evaluated in clinical studies; cited from earlier work
[6] = cited from earlier work; remark: listed apart in the source
[7] = cited from earlier work; remark: listed apart in the source
[8] = Moderate hepatic impairment (outlier excluded)
[9] = Subjects with mild and moderate hepatic impairment
[10] = IR formulation, relative to upadacitinib alone

CC[C@@H]1CN(C(=O)NCC(F)(F)F)C[C@@H]1c1cnc2cnc3[nH]ccc3n12 [upadacitinib]
Potency against JAK 2 compared with JAK 1 (JAK 2): less potent
Changes in vital signs or hematology measurements [1]: No clinically significant changes
Tolerability ([1]; all subjects): well tolerated
Dose eliminated unchanged in urine ([2]; IR dose): Approximately 20%
Dose eliminated in urine and feces as metabolites ([2]; ref data on file at AbbVie): approximately 30%
Potency against JAK 3 compared with JAK 1 (JAK 3): less potent
AUC lower compared with mean AUC in subjects with normal hepatic function ([3]; 1 subject in the moderate hepatic impairment group (excluded from analyses)): approximately 70%
Plasma concentration at 120 hours ([3]; All subjects and all groups, lower limit of quantitation 0.05 ng/mL): below the assay limit of quantification
AUC central value higher compared with normal hepatic function ([3]; Mild hepatic impairment): 28%
Cmax central value compared with normal hepatic function ([3]; Mild hepatic impairment): similar
β (terminal-phase elimination rate constant) versus normal hepatic function ([3]; Mild hepatic impairment, ANCOVA): no statistically significant difference
AUC central value higher compared with normal hepatic function [3, 8]: 24%
Cmax central value higher compared with normal hepatic function [3, 8]: 43%
Increase in upadacitinib exposure, AUC [3, 9]: < 30%
Increase in upadacitinib exposure, Cmax [3, 9]: < 45%
Substrate status for cytochrome P450 (CYP) 3A (cytochrome P450 (CYP) 3A; Evaluated in phase 1 drug-interaction study with ketoconazole): nonsensitive substrate
Increase in plasma AUC with coadministration of ketoconazole (cytochrome P450 (CYP) 3A; [10]): 75%
Increase in plasma Cmax with coadministration of ketoconazole (cytochrome P450 (CYP) 3A; [10]): 70%
Inhibition of JAK 1 (JAK 1): potently inhibits
Potency against Tyk2 compared with JAK 1 (Tyk2): less potent
Plasma protein binding (plasma proteins): not extensively bound to plasma proteins
Increase in upadacitinib exposure with a high-fat meal [4]: Approximately 20%
Plasma exposure dose and time dependence [5]: approximately dose proportional and time independent
Impact of baseline AST, ALT and bilirubin on upadacitinib exposure ([6]; Phase 1 to 3 studies, healthy subjects and subjects with RA): no impact
Correlation of CYP2D6 metabolic phenotype with upadacitinib clearance [6]: not correlated
Effect of age, weight, sex, race and ethnicity on upadacitinib exposure [6]: no clinically relevant effect
AUC higher compared with normal renal function ([7]; Mild renal impairment): 18%
Cmax compared with normal renal function ([7]; Mild, moderate and severe renal impairment): similar
AUC higher compared with normal renal function ([7]; Moderate renal impairment): 33%
AUC higher compared with normal renal function ([7]; Severe renal impairment): 44%
